≈ marks a conversion by molar mass, not a printed value.
What was measured:
Format in all cases: functional
[1] = test system: Escherichia coli; assay: Antibacterial activity against qnrA gene expressing Escherichia coli ATCC 25922 harboring ParC S80R mutant and pBK-QnrA1 by broth microdilution method
[2] = test system: Escherichia coli; assay: Antibacterial activity against qnrS gene expressing Escherichia coli ATCC 25922 harboring GyrA S83L mutant and pBK-QnrS1 by broth microdilution method
[3] = test system: Escherichia coli; assay: Antibacterial activity against qnrS gene expressing Escherichia coli ATCC 25922 harboring GyrA S83L mutant and pBK-QnrS1 assessed as earliest time required to resistant colonies visible one step below mutant prevention concentration
[4] = test system: Escherichia coli; assay: Antibacterial activity against Escherichia coli ATCC 25922 harboring GyrA S83L mutant and ParC S80R mutant by broth microdilution method
[5] = test system: Escherichia coli; assay: Antibacterial activity against qnrB gene expressing Escherichia coli ATCC 25922 harboring ParC S80R mutant, ParC S80R mutant and pBK-QnrB1 by broth microdilution method
[6] = test system: Escherichia coli; assay: Antibacterial activity against Escherichia coli ATCC 25922 expressing qnrA gene and pBK-QnrA1 by broth microdilution method
[7] = test system: Escherichia coli; assay: Antibacterial activity against Escherichia coli ATCC 25922 expressing qnrA gene and pBK-QnrA1 assessed as mutant prevention concentration
[8] = test system: Escherichia coli; assay: Antibacterial activity against qnrB gene expressing Escherichia coli ATCC 25922 harboring GyrA S83L mutant and pBK-QnrB1 assessed as mutant prevention concentration
[9] = test system: Escherichia coli; assay: Antibacterial activity against Escherichia coli ATCC 25922 harboring GyrA S83L mutant assessed as mutant prevention concentration
[10] = test system: Escherichia coli; assay: Antibacterial activity against Escherichia coli ATCC 25922 expressing qnrB gene and pBK-QnrB1 assessed as mutant prevention concentration
[11] = test system: Escherichia coli; assay: Antibacterial activity against Escherichia coli ATCC 25922 by broth microdilution method
[12] = test system: Escherichia coli; assay: Antibacterial activity against qnrB gene expressing Escherichia coli ATCC 25922 harboring ParC S80R mutant and pBK-QnrB1 by broth microdilution method
[13] = test system: Escherichia coli; assay: Antibacterial activity against Escherichia coli ATCC 25922 expressing qnrA gene and pBK-QnrA1 assessed as earliest time required to resistant colonies visible one step below mutant prevention concentration
[14] = test system: Escherichia coli; assay: Antibacterial activity against qnrA gene expressing Escherichia coli ATCC 25922 harboring GyrA S83L mutant and pBK-QnrA1 assessed as mutant prevention concentration
[15] = test system: Escherichia coli; assay: Antibacterial activity against Escherichia coli ATCC 25922 expressing qnrS gene and pBK-QnrS1 assessed as mutant prevention concentration
[16] = test system: Escherichia coli; assay: Antibacterial activity against Escherichia coli ATCC 25922 expressing qnrS gene and pBK-QnrS1 assessed as earliest time required to resistant colonies visible one step below mutant prevention concentration
[17] = test system: Escherichia coli; assay: Antibacterial activity against Escherichia coli ATCC 25922 harboring ParC S80R mutant by broth microdilution method
[18] = test system: Escherichia coli; assay: Antibacterial activity against qnrA gene expressing Escherichia coli ATCC 25922 harboring GyrA S83L mutant and pBK-QnrA1 assessed as earliest time required to resistant colonies visible one step below mutant prevention concentration
[19] = test system: Escherichia coli; assay: Antibacterial activity against Escherichia coli ATCC 25922 expressing qnrB gene and pBK-QnrB1 assessed as earliest time required to resistant colonies visible one step below mutant prevention concentration
[20] = test system: Escherichia coli; assay: Antibacterial activity against Escherichia coli ATCC 25922 assessed as earliest time required to resistant colonies visible one step below mutant prevention concentration
[21] = test system: Escherichia coli; assay: Antibacterial activity against qnrB gene expressing Escherichia coli ATCC 25922 harboring GyrA S83L mutant and pBK-QnrB1 by broth microdilution method
[22] = test system: Escherichia coli; assay: Antibacterial activity against qnrA gene expressing Escherichia coli ATCC 25922 harboring ParC S80R mutant, ParC S80R mutant and pBK-QnrA1 by broth microdilution method
[23] = test system: Escherichia coli; assay: Antibacterial activity against Escherichia coli ATCC 25922 harboring GyrA S83L mutant assessed as earliest time required to resistant colonies visible one step below mutant prevention concentration
[24] = test system: Escherichia coli; assay: Antibacterial activity against Escherichia coli ATCC 25922 harboring GyrA S83L mutant by broth microdilution method
[25] = test system: Escherichia coli; assay: Antibacterial activity against Escherichia coli ATCC 25922 expressing qnrB gene and pBK-QnrB1 by broth microdilution method
[26] = test system: Escherichia coli; assay: Antibacterial activity against Escherichia coli ATCC 25922 assessed as mutant prevention concentration
[27] = test system: Escherichia coli; assay: Antibacterial activity against qnrA gene expressing Escherichia coli ATCC 25922 harboring GyrA S83L mutant and pBK-QnrA1 by broth microdilution method
[28] = test system: Escherichia coli; assay: Antibacterial activity against qnrS gene expressing Escherichia coli ATCC 25922 harboring ParC S80R mutant, ParC S80R mutant and pBK-QnrS1 by broth microdilution method
[29] = test system: Escherichia coli; assay: Antibacterial activity against Escherichia coli ATCC 25922 expressing qnrS gene and pBK-QnrS1 by broth microdilution method
[30] = test system: Escherichia coli; assay: Antibacterial activity against qnrS gene expressing Escherichia coli ATCC 25922 harboring GyrA S83L mutant and pBK-QnrS1 assessed as mutant prevention concentration
[31] = test system: Escherichia coli; assay: Antibacterial activity against qnrB gene expressing Escherichia coli ATCC 25922 harboring GyrA S83L mutant and pBK-QnrB1 assessed as earliest time required to resistant colonies visible one step below mutant prevention concentration
[32] = test system: Escherichia coli; assay: Antibacterial activity against qnrS gene expressing Escherichia coli ATCC 25922 harboring ParC S80R mutant and pBK-QnrS1 by broth microdilution method
[33] = test system: Escherichia coli; assay: Antibacterial activity against Escherichia coli ATCC 25922 harboring GyrA S83L mutant assessed as resistant colonies recovered one step below mutant prevention concentration
Procedure, shortened: (§1)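 Resistant colonies recovered from Mueller-Hinton plates one concentration step below the MPC for each fluoroquinolone were retested for MIC. Mutants taken from plated concentrations closest to the MPC had the QRDRs of gyrA and parC analysed.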

[34] = test system: Escherichia coli; assay: Antibacterial activity against qnrA gene expressing Escherichia coli ATCC 25922 harboring GyrA S83L mutant and pBK-QnrA1 assessed as resistant colonies recovered one step below mutant prevention concentration; procedure, shortened: as §1
[35] = test system: Escherichia coli; assay: Antibacterial activity against qnrS gene expressing Escherichia coli ATCC 25922 harboring GyrA S83L mutant and pBK-QnrS1 assessed as resistant colonies recovered one step below mutant prevention concentration; procedure, shortened: as §1
[36] = test system: Escherichia coli; assay: Antibacterial activity against Escherichia coli ATCC 25922 assessed as resistant colonies recovered one step below mutant prevention concentration; procedure, shortened: as §1
[37] = test system: Escherichia coli; assay: Antibacterial activity against Escherichia coli ATCC 25922 expressing qnrA gene and pBK-QnrA1 assessed as resistant colonies recovered one step below mutant prevention concentration; procedure, shortened: as §1
[38] = test system: Escherichia coli; assay: Antibacterial activity against Escherichia coli ATCC 25922 expressing qnrB gene and pBK-QnrB1 assessed as resistant colonies recovered one step below mutant prevention concentration; procedure, shortened: as §1
[39] = test system: Escherichia coli; assay: Antibacterial activity against qnrB gene expressing Escherichia coli ATCC 25922 harboring GyrA S83L mutant and pBK-QnrB1 assessed as resistant colonies recovered one step below mutant prevention concentration; procedure, shortened: as §1
[40] = test system: Escherichia coli; assay: Antibacterial activity against Escherichia coli ATCC 25922 expressing qnrS gene and pBK-QnrS1 assessed as resistant colonies recovered one step below mutant prevention concentration; procedure, shortened: as §1

O=C(O)c1cn(C2CC2)c2cc(N3CCNCC3)c(F)cc2c1=O [CIPROFLOXACIN]
MBC [1]: 0.25 µg/mL (≈ 0.754 µM)
MBC [2]: 1 µg/mL (≈ 3.02 µM)
Time [3]: 24 h
MBC [4]: 2 µg/mL (≈ 6.04 µM)
MBC [5]: 2 µg/mL (≈ 6.04 µM)
MBC [6]: 0.125 µg/mL (≈ 0.377 µM)
Activity [7]: 8 µg/mL
Activity [8]: 8 µg/mL
Activity [9]: 4 µg/mL
Activity [10]: 2 µg/mL
MBC [11]: 0.015 µg/mL (≈ 0.0453 µM)
MBC [12]: 0.25 µg/mL (≈ 0.754 µM)
Time [13]: 48 h
Activity [14]: 16 µg/mL
Activity [15]: 4 µg/mL
Time [16]: 24 h
MBC [17]: 0.004 µg/mL (≈ 0.0121 µM)
Time [18]: 24 h
Time [19]: 72 h
Time [20]: 48 h
MBC [21]: 0.5 µg/mL (≈ 1.51 µM)
MBC [22]: 4 µg/mL (≈ 12.1 µM)
Time [23]: 24 h
MBC [24]: 0.125 µg/mL (≈ 0.377 µM)
MBC [25]: 0.125 µg/mL (≈ 0.377 µM)
Activity [26]: 1 µg/mL
MBC [27]: 0.5 µg/mL (≈ 1.51 µM)
MBC [28]: 4 µg/mL (≈ 12.1 µM)
MBC [29]: 0.25 µg/mL (≈ 0.754 µM)
Activity [30]: 8 µg/mL
Time [31]: 24 h
MBC [32]: 0.25 µg/mL (≈ 0.754 µM)

C[C@H]1COc2c(N3CCN(C)CC3)c(F)cc3c(=O)c(C(=O)O)cn1c23.C[C@H]1COc2c(N3CCN(C)CC3)c(F)cc3c(=O)c(C(=O)O)cn1c23.O [LEVOFLOXACIN]
MBC [1]: 0.5 µg/mL
MIC [1]: 0.25 µg/mL
MBC [2]: 2 µg/mL
Time [3]: 96 h
MBC [4]: 0.25 µg/mL
MIC [4]: 0.25 µg/mL
MBC [5]: 1 µg/mL
MBC [6]: 0.5 µg/mL
Activity [7]: 8 µg/mL
MIC [33]: 2 µg/mL
MIC [34]: 2 µg/mL
Activity [8]: 16 µg/mL
Activity [9]: 4 µg/mL
Activity [10]: 4 µg/mL
MBC [11]: 0.03 µg/mL
MBC [12]: 0.5 µg/mL
MIC [12]: 0.25 µg/mL
Time [13]: 24 h
Activity [14]: 32 µg/mL
Activity [15]: 4 µg/mL
Time [16]: 24 h
MIC [35]: 4 µg/mL
MBC [17]: 0.008 µg/mL
Time [18]: 24 h
Time [19]: 48 h
Time [20]: 48 h
MBC [21]: 0.5 µg/mL
MIC [21]: 0.25 µg/mL
MBC [22]: 4 µg/mL
MIC [22]: 2 µg/mL
Time [23]: 24 h
MBC [24]: 0.25 µg/mL
MIC [24]: 0.125 µg/mL
MBC [25]: 0.25 µg/mL
Activity [26]: 2 µg/mL
MBC [27]: 0.5 µg/mL
MBC [28]: 4 µg/mL
MIC [28]: 4 µg/mL
MBC [29]: 0.5 µg/mL
MIC [29]: 0.125 µg/mL
Activity [30]: 16 µg/mL
Time [31]: 72 h
MBC [32]: 0.25 µg/mL
MIC [32]: 0.25 µg/mL
MIC [36]: 0.125 µg/mL

COc1c(N2C[C@@H]3CCCN[C@@H]3C2)c(F)cc2c(=O)c(C(=O)O)cn(C3CC3)c12 [MOXIFLOXACIN]
MBC [1]: 0.5 µg/mL (≈ 1.25 µM)
MIC [1]: 0.5 µg/mL (≈ 1.25 µM)
MIC [37]: 0.5 µg/mL (≈ 1.25 µM)
MBC [2]: 2 µg/mL (≈ 4.98 µM)
MIC [2]: 1 µg/mL (≈ 2.49 µM)
Time [3]: 24 h
MBC [4]: 0.25 µg/mL (≈ 0.623 µM)
MIC [4]: 0.25 µg/mL (≈ 0.623 µM)
MBC [5]: 2 µg/mL (≈ 4.98 µM)
MIC [5]: 1 µg/mL (≈ 2.49 µM)
MBC [6]: 0.5 µg/mL (≈ 1.25 µM)
MIC [6]: 0.25 µg/mL (≈ 0.623 µM)
Activity [7]: 8 µg/mL
MIC [33]: 1 µg/mL (≈ 2.49 µM)
Activity [8]: 32 µg/mL
MIC [38]: 0.5 µg/mL (≈ 1.25 µM)
Activity [9]: 4 µg/mL
Activity [10]: 4 µg/mL
MBC [11]: 0.015 µg/mL (≈ 0.0374 µM)
MIC [11]: 0.008 µg/mL (≈ 0.0199 µM)
MBC [12]: 0.5 µg/mL (≈ 1.25 µM)
MIC [12]: 0.5 µg/mL (≈ 1.25 µM)
Time [13]: 24 h
MIC [39]: 1 µg/mL (≈ 2.49 µM)
Activity [14]: 16 µg/mL
Activity [15]: 4 µg/mL
Time [16]: 24 h
MIC [40]: 0.5 µg/mL (≈ 1.25 µM)
MIC [35]: 1 µg/mL (≈ 2.49 µM)
MBC [17]: 0.008 µg/mL (≈ 0.0199 µM)
MIC [17]: 0.008 µg/mL (≈ 0.0199 µM)
Time [18]: 24 h
Time [19]: 24 h
Time [20]: 48 h
MBC [21]: 0.5 µg/mL (≈ 1.25 µM)
MIC [21]: 0.5 µg/mL (≈ 1.25 µM)
MBC [22]: 4 µg/mL (≈ 9.96 µM)
Time [23]: 24 h
MBC [24]: 0.125 µg/mL (≈ 0.311 µM)
MBC [25]: 1 µg/mL (≈ 2.49 µM)
MIC [25]: 0.25 µg/mL (≈ 0.623 µM)
Activity [26]: 2 µg/mL
MBC [27]: 0.5 µg/mL (≈ 1.25 µM)
MIC [27]: 0.5 µg/mL (≈ 1.25 µM)
MBC [28]: 4 µg/mL (≈ 9.96 µM)
MBC [29]: 0.25 µg/mL (≈ 0.623 µM)
MIC [29]: 0.25 µg/mL (≈ 0.623 µM)
Activity [30]: 32 µg/mL
Time [31]: 24 h
MBC [32]: 0.5 µg/mL (≈ 1.25 µM)
MIC [32]: 0.25 µg/mL (≈ 0.623 µM)
